# Laboratory results: ChEMBL document CHEMBL1137056, “Synthesis of fluorinated analogues of SJG-136 and their DNA-binding potential” (Bioorg Med Chem Lett, 2004)
# Columns and labels:
# Type in all cases: functional
# Bos taurus [1] = species on record: Bos taurus; test: Increase in melting point temperature after 36 hr of incubation [1:5] as measurement of DNA binding affinity using calf thymus DNA
# Method in brief: (§1)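 Thermal denaturation of calf thymus DNA, 100 µM DNA with 20 µM ligand (1:5 ligand:DNA molar ratio). Buffer was aqueous 10 mM sodium phosphate with 1 mM EDTA, pH 7.00. Mixtures were incubated at 37°C for the stated time, then the shift in helix melting temperature versus DNA alone was recorded. DNA-only Tm is the mean of 10 determinations.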
# Bos taurus [2] = species on record: Bos taurus; test: Increase in melting point temperature after 0h of incubation [1:5 ratio] as measurement of DNA binding affinity using calf thymus DNA; method in brief: as §1
# Bos taurus [3] = species on record: Bos taurus; test: Increase in melting point temperature after 18 hr of incubation [1:5] as measurement of DNA binding affinity using calf thymus DNA; method in brief: as §1
Structure (SMILES),ΔTm (Bos taurus [1]),ΔTm (Bos taurus [2]),ΔTm (Bos taurus [3])
COc1cc2c(cc1OCCCOc1cc3c(cc1OC)C(=O)N1CC(=C(F)F)C[C@H]1C=N3)N=C[C@@H]1CC(=C(F)F)CN1C2=O,24.9 °C,20.8 °C,24.6 °C
C=C1C[C@H]2C=Nc3cc(OCCCOc4cc5c(cc4OC)C(=O)N4CC(=C)C[C@H]4C=N5)c(OC)cc3C(=O)N2C1,,25.7 °C,33.6 °C
COc1cc2c(cc1O)N=C[C@@H]1CC(=C(F)F)CN1C2=O,2.2 °C,1 °C,1.7 °C
COc1cc2c(cc1O)N=C[C@@H]1CCCN1C2=O,0.7 °C,0.3 °C,0.7 °C
COc1cc2c(cc1OCCCCCOc1cc3c(cc1OC)C(=O)N1CC(=C(F)F)C[C@H]1C=N3)N=C[C@@H]1CC(=C(F)F)CN1C2=O,21.3 °C,16.2 °C,19.2 °C
COc1cc2c(cc1OCCCOc1cc3c(cc1OC)C(=O)N1CCC[C@H]1C=N3)N=C[C@@H]1CCCN1C2=O,15.7 °C,10.2 °C,15.1 °C
COc1cc2c(cc1OCCCCOc1cc3c(cc1OC)C(=O)N1CC(=C(F)F)C[C@H]1C=N3)N=C[C@@H]1CC(=C(F)F)CN1C2=O,6.5 °C,2.1 °C,5.2 °C
